Only some compounds are listed: those with a hit (about 2.3% of all), similar ones and a draw of the others.
OXTR potentiate: human OXTR potentiators, primary screen, fluorescence, CHO-OTR cells, Fluo-8 calcium. Fluo-8 calcium fluorescence, potentiator mode; 0% = oxytocin EC15, 100% = EC100. activation, % at 3 µM. actives 0.061% (n = 320,000). AID 2445, 2010;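 active = activation above that plate's cutoff, the mean activation of tested compounds plus 3 SD, cut at about 6.6% in these data, passing the limit was not always enough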;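 also: 100% uses oxytocin at 75 nM as the full agonist control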
Target sequence (P30559 whole entry, looked up): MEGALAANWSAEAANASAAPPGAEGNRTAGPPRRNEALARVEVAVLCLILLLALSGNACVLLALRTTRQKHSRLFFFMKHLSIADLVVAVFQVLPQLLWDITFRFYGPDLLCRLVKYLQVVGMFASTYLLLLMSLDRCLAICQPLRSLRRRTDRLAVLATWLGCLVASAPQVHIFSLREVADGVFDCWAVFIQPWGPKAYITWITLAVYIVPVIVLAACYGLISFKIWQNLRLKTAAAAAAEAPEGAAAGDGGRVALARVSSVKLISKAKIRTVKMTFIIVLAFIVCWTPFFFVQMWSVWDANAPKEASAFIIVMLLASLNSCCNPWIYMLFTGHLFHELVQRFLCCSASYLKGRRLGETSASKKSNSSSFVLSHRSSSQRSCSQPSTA
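test system = CHO-OTR cells, human receptor | compound = single-point 3.0 µM | schedule = 6 min compound pre-incubation at room temperature, 100 s kinetic read | signal = Fluo-8 no-wash calcium dye fluorescence, excitation 470-495 nm, emission 515-575 nm | repeats = single well per compound, singlicate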
V1aR counter: agonists of human V1a receptor, primary screen, counter-screen for OXTR agonist project, fluorescence, CHO-V1R cells; Vasopressin V1a receptor (Homo sapiens), P37288; Fluo-8 calcium fluorescence, agonist mode; 0% DMSO, 100% 3 nM vasopressin; activation, % at 3 µM; actives 0.25% (n = 320,000);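 active = activation above the mean activation of all tested compounds plus 3 SD, per screening run, cut at about 20% in these data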;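 also: signal is peak over basal fluorescence ratio across a 100 second FLIPR read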
TAAR1 ag: human TAAR1 agonists, primary screen, Fluo-8 calcium fluorescence, CHO RD-HGA16 cells. Trace amine-associated receptor 1 (Homo sapiens), Q96RJ0. vehicle wells 0%, saturating PEA agonist 100%. activation, % at 3 µM. actives 0.99% (n = 360,000). AID 624467, 2012;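 active = activation above the mean activation of all test compounds in the run plus 3 SD, cut at about 38% in these data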
Target sequence (Q96RJ0 whole entry, looked up): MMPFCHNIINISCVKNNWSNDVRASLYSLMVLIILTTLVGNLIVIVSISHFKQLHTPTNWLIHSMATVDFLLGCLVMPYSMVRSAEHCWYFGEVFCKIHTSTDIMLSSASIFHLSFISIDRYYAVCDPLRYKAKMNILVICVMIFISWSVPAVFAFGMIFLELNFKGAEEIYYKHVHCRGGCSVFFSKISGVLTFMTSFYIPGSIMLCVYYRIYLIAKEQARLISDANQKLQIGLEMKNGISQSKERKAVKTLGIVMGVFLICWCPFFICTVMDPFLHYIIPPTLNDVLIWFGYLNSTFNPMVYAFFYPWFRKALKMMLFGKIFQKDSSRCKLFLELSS
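Assay system: CHO-derived RD-HGA16 cells with stable Gα16 and human TAAR1; timing: 17-24 h seeding, 75 min 37 °C dye, 30 min RT; read-out: % activation from peak over basal fluorescence ratio, DMSO-to-PEA scaled; measured by: kinetic Fluo-8 calcium fluorescence; benchmarks: low control DMSO, high control PEA (EC100); doses: 3 µM single concentration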
TAAR1 antagonist: human TAAR1 antagonists, primary screen, Fluo-8 calcium fluorescence, CHO RD-HGA16 cells | Trace amine-associated receptor 1 (Homo sapiens), Q96RJ0 | antagonist | inhibition, % at 3 µM | actives 1.5% (n = 360,000);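 active = inhibition above a per-plate cutoff, the mean inhibition of test compounds on that plate plus 3 SD, cut at about 49% in these data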;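 also: 0% = DMSO plus EC80 beta-PEA response and 100% = DMSO alone without agonist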
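Test system – hTAAR1-expressing CHO RD-HGA16 cells, Gα16-coupled · Reagent – β-PEA at EC80 concentration, post-compound challenge · Compound dosing – 3 µM, single point · Timing – 140 s kinetic read after compound, 140 s after agonist · Detection – Fluo-8 intracellular calcium dye fluorescence, real-time kinetic reads · Control set – DMSO and EC80 PEA controls · Repeats – n of 1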
OXTR ag: human OXTR agonists, primary screen, fluorescence, CHO-OTR cells, Fluo-8 calcium | Oxytocin receptor (Homo sapiens), P30559 | AID 2435, 2010 | Fluo-8 calcium fluorescence; normalized: DMSO 0%, oxytocin 100% | activation, % at 3 µM | actives 0.32% (n = 320,000);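 active = activation above the mean of all tested compounds plus 3 SD, cutoff set per screening run, cut at about 20% in these data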;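 also: peak over basal fluorescence ratio from a 100 s FLIPR kinetic read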
TAAR1 ag conf: human TAAR1 agonists, retest of hits, confirmation, Fluo-8 calcium fluorescence, CHO RD-HGA16 cells; shares compounds with TAAR1 ag; scaled: DMSO 0%, maximal phenethylamine 100%; activation, % at 3 µM; actives 82% (n = 2,400);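 active = activation above a cutoff set at the run's mean compound activation plus 3 SD, cut at about 39% in these data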
Ga16 nonsel ag: nonselective calcium mobilization agonists, CHO-Ga16 cells, counter-screen for hTAAR1 agonist project, cell-based, fluorescence, CHO-Ga16 parental line. activation, % at 3 µM. Fluo-8 calcium fluorescence; normalized to maximal ATP response, DMSO zero. actives 50% (n = 2,400). shares compounds with TAAR1 ag;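 active = activation above the run cutoff, the mean activation over all tested wells plus 3 SD, cut at about 12% in these data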;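 also: 0% = DMSO wells and 100% = maximal ATP response on the peak over basal ratio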
TAAR1 desensitize: TAAR1 desensitization by agonist hits, confirmation, counter-screen for TAAR1 agonist project, cell-based, fluorescence, tachyphylaxis. shares compounds with TAAR1 ag. CHO RD-HGA16 hTAAR1, Fluo-8 calcium, beta-PEA response inhibition. inhibition, % at 3 µM. actives 46% (n = 2,400). AID 651951, 2012;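 active = inhibition above the run cutoff, the mean inhibition of all test compounds plus 3 SD, cut at about 49% in these data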;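 also: beta-PEA stimulus applied at its EC80; loss of beta-PEA calcium signal after compound pretreatment read as receptor desensitization; 0% = DMSO with beta-PEA at EC80 and 100% = DMSO alone without agonist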
Ga16 antag count: inhibition of ATP-evoked calcium response in CHO-Ga16 cells, counter-screen for TAAR1 agonist project, cell-based, fluorescence; CHO-Ga16 ATP-induced calcium, Fluo-8 fluorescence; actives 39% (n = 2,400); inhibition, % at 3 µM; shares compounds with TAAR1 ag;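 active = inhibition above the plate's mean compound inhibition plus 3 SD, computed per plate, cut at about 22% in these data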;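 also: 0% = EC80 ATP with DMSO and 100% = DMSO wells without ATP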
Active calls of the source: *; . = not tested or not shown.

SMILES	OXTR potentiate	V1aR counter	TAAR1 ag	TAAR1 antagonist	OXTR ag	TAAR1 ag conf	Ga16 nonsel ag	TAAR1 desensitize	Ga16 antag count
CCN(CC)c1ccc(C(=C2C=CC(=[N+](CC)CC)C=C2)c2ccc(N(CC)CC)cc2)cc1	.	.	49.6*	94.5*	.	68.4*	45.2*	92.1*	84.3*
Cc1ccc2c(c1)[C@H]1[C@H](CO2)[C@H](c2ccccc2)[C@]2(C)C(=O)N(Cc3ccc(F)cc3)CC(=O)N12	-9.7	12.1	61.5*	34.1	10.9	28.8	19.0*	17.0	19.1
Cc1nc2c(OCc3ccc(F)cc3)cccn2c1N(C)C(=O)CCC1CCCC1	.	.	4.3	25.8	.	.	.	.	.
CC(C)CN1C(=O)C(=Nc2cccnc2)c2ccccc21	1.5	0.7	0.8	-16.3	-0.9	.	.	.	.
COC(=O)NC1c2ccccc2Oc2ccc(C)cc21 (stereo unspecified)	-1.8	-0.4	42.8*	37.9	-2.4	83.4*	38.1*	75.7*	33.5*
Cc1cnc(NC(=O)c2cccs2)s1	-8.6	1.2	-1.9	-4.5	-0.3	.	.	.	.
Cc1ccc(S(=O)(=O)NC2=NCN(CCc3ccccc3)CN2)cc1	-12.0	-0.5	64.2*	2.8	0.4	43.3*	0.3	1.5	8.0
COc1ccc(NC(=O)N2CCN(c3cccc(C(F)(F)F)c3)CC2)cc1	-9.5	8.5	89.1*	94.4*	8.7	7.9	11.1	20.7	24.3*
Cc1ccc(C(=O)NCC(=O)OCC(=O)c2c(N)n(C)c(=O)n(C)c2=O)cc1C	-3.8	1.4	-1.2	-0.9	0.1	.	.	.	.
CCn1cc(C(=O)O)c(=O)c2cc(F)c(N/N=C/c3ccccc3)cc21	-4.9	0.0	55.9*	69.9*	1.3	82.1*	2.5	85.0*	8.1
O=C(Cc1ccc(NC2=NC3CS(=O)(=O)CC3S2)cc1)NCc1ccc(Cl)cc1 (stereo unspecified)	-1.1	0.4	1.9	-20.1	-0.3	.	.	.	.
CN(CCc1ccccc1)C(C(=O)c1ccc2c(c1)OCO2)c1nnnn1-c1ccccc1NC(=O)OC(C)(C)C (stereo unspecified)	.	.	86.0*	78.1*	.	85.0*	0.9	82.1*	7.9
S=C(NCc1ccccc1)NCc1ccc(CNC(=S)NCc2ccccc2)cc1	-4.7	10.8	55.6*	65.1*	3.9	51.1*	20.1*	62.7*	47.3*
CC(C)[C@H](NC(=O)c1ccc(Cl)cc1Cl)C(=O)N1CCC[C@H]1C(=O)NCCc1ccccc1Cl	.	.	50.4*	76.4*	.	73.2*	5.1	92.3*	5.2
CC1(C)CC(=O)C2=C(C1)Nc1ccccc1NC2c1cccc(F)c1 (stereo unspecified)	.	.	0.8	4.0	.	.	.	.	.
Nc1ccccc1S(=O)(=O)NC1=NCCCCC1	-2.2	0.8	-0.7	-0.8	-0.5	.	.	.	.
O=C(O)COc1ccccc1/C=C1\SC(=S)N(c2cccnc2)C1=O	-1.6	0.7	3.1	-20.6	1.1	.	.	.	.
CCNc1ccc2noc3c2c1C(=O)c1ccccc1-3	-10.8	77.7*	318.5*	89.5*	109.9*	113.8*	127.2*	65.8*	65.7*
COc1ccc(-n2nc(C(=O)NCC(=O)NCCc3ccc(OC)c(OC)c3)c3ccccc3c2=O)cc1	2.9	-0.7	20.2	37.9	-1.2	.	.	.	.
CCN1CCN(CCNC(=O)c2ccc(/C=C3/Sc4ccccc4N(Cc4ccccc4C)C3=O)cc2)CC1	.	.	59.8*	32.4	.	72.0*	46.4*	64.7*	56.3*
CCOc1cc(OCC)nc(S(C)(=O)=O)n1	1.7	0.9	-1.9	1.2	0.5	.	.	.	.
CC1CCN(CCCOc2ccc(OCc3ccccc3)cc2)CC1	-10.1	4.7	59.1*	17.6	6.7	40.7*	23.6*	20.9	23.1*
COc1ccc(C(CCNC(C)c2ccccc2)c2ccc(F)cc2)cc1 (stereo unspecified)	-15.1	5.0	51.0*	15.4	13.6	66.0*	35.3*	37.8	33.8*
Cc1cc(OCC(=O)NNC(=S)NC(=O)c2cccs2)ccc1Cl	.	.	103.0*	65.0*	.	76.8*	75.5*	58.2*	53.5*
O=C1[C@@H](c2ccccc2)CC[C@@H]2C=CC[C@H]3CCN1[C@@H]32	.	.	-0.1	-0.2	.	.	.	.	.
SMILES	OXTR potentiate	V1aR counter	TAAR1 ag	TAAR1 antagonist	OXTR ag	TAAR1 ag conf	Ga16 nonsel ag	TAAR1 desensitize	Ga16 antag count
CCCCCOc1ccc(Br)cc1/C(C)=N/NC1=NCCN1	-9.5	5.2	61.9*	29.9	3.6	62.5*	11.8*	31.6	15.7
O=C(COC(=O)c1cc(Br)ccc1O)Nc1ccc2c(c1)OCO2	-10.0	3.6	75.4*	70.2*	5.5	43.7*	35.6*	47.8	40.1*
COc1ccc(OCCCCc2c(C)n[nH]c2C)cc1	-15.9	13.4	-0.5	-7.6	4.1	.	.	.	.
CNC(=O)COC(=O)c1ccc2c(c1)NC(=O)C1CCCN21 (stereo unspecified)	-3.9	0.6	.	.	0.2	.	.	.	.
Cn1ncc2c(NCCO)nc(Cl)nc21	.	.	1.7	2.1	.	.	.	.	.
Cc1ccc(Nc2cc(C)nc(NCc3ccccc3)n2)cc1	-15.3	12.6	56.3*	2.4	9.3	87.8*	42.5*	44.9	27.1*
CNC[C@H](CC1CCCCC1)NC[C@H](Cc1ccccc1)NCCC12CC3CC(CC(C3)C1)C2	-7.8	15.8	56.2*	36.9	12.9	93.6*	81.3*	80.6*	89.0*
Cc1ccccc1Cn1c(C)c(C(=O)NCc2cccc(Cl)c2)sc1=O	.	.	7.3	13.7	.	.	.	.	.
